We go through 28 molecules from ChEMBL document CHEMBL4673235, “Synthesis and biological evaluation of ethacrynic acid derivatives bearing sulfonamides as potent anti-cancer agents” (Bioorg Med Chem Lett, 2020).

Data set [1] relates to HL-60. Briefly: Cytotoxicity against human HL-60 cells assessed as reduction in cell viability by CellTiter Glo luminescent assay. The class given is functional, cell-based. The method, boiled down: (§1)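 CellTiter-Glo luminescent read-out of cellular ATP, taken as proportional to viable cell number; percentage viability measured and IC50 derived. MRC5 used as normal (non-cancer) line.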
On the technique in general: ATP-based viability assays read luminescence as a measure of living cells.

Data set [2] has as its system HCT-116. The data set is described as follows: Cytotoxicity against human HCT-116 cells assessed as cell viability at 10 uM by CellTiter Glo luminescent assay relative to control. The following applies: read-out: Activity. The class given is functional. The gist of the method:
(§2)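 Single-concentration screen at 10 µM; percentage viability measured by CellTiter-Glo luminescent quantitation of ATP in metabolically active cells.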

Data set [3] deals with HL-60. The data set is described as follows: Cytotoxicity against human HL-60 cells assessed as cell viability at 10 uM by CellTiter Glo luminescent assay relative to control. Format: functional. The following applies: read-out: Activity. The method, boiled down:
as §2

The test system of data set [4] is A549. The data set is described as follows: Cytotoxicity against human A549 cells assessed as reduction in cell viability by CellTiter Glo luminescent assay. The class given is functional, cell-based. The gist of the method: as §1
Data set [5] has as its system MRC5. The data set is described as follows: Cytotoxicity against human MRC5 cells assessed as reduction in cell viability by CellTiter Glo luminescent assay. Format: cell-based. The gist of the method: as §1
Data set [6] has as its system U-87 MG. The data set is described as follows: Cytotoxicity against human U-87 MG cells assessed as reduction in cell viability by CellTiter Glo luminescent assay. Format: functional, cell-based, U-87MG ATCC. The gist of the method:
as §1

For data set [7], the system named is HCT-116. Briefly: Cytotoxicity against human HCT-116 cells assessed as reduction in cell viability by CellTiter Glo luminescent assay. The class given is functional, cell-based. The method, boiled down: as §1
The test system of data set [8] is MCF7. Briefly: Cytotoxicity against human MCF7 cells assessed as reduction in cell viability by CellTiter Glo luminescent assay. The class given is functional, cell-based. The method, boiled down: as §1
Data set [9] concerns PC-3. Briefly: Cytotoxicity against human PC-3 cells assessed as reduction in cell viability by CellTiter Glo luminescent assay. Format: functional, cell-based. The method, boiled down: as §1
A short description of data set [10]: Selectivity index, ratio of IC50 for human MRC5 cells to IC50 for human HL60 cells by CellTiter Glo luminescent assay. Format: toxicity. The following applies: MRC5 cells versus HL60 cells, read-out: Ratio IC50.
A short description of data set [11]: Selectivity index, ratio of IC50 for human MRC5 cells to IC50 for human MCF7 cells by CellTiter Glo luminescent assay. Format: toxicity. The following applies: MRC5 cells versus MCF7 cells, read-out: Ratio IC50. The method, boiled down:
(§3)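 Safety ratio computed as IC50 in MRC5 normal cells divided by IC50 in the cancer line, both from CellTiter-Glo ATP-luminescence viability assays.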

The nature of data set [12]: Selectivity index, ratio of IC50 for human MRC5 cells to IC50 for human SK-OV-3 cells by CellTiter Glo luminescent assay. The class given is toxicity. The following applies: MRC5 cells versus SK-OV-3 cells, read-out: Ratio IC50. The gist of the method:
as §3

Data set [13] in a line: Selectivity index, ratio of IC50 for human MRC5 cells to IC50 for human U-87 MG cells by CellTiter Glo luminescent assay. The class given is toxicity. The following applies: MRC5 cells versus U-87 MG cells, read-out: Ratio IC50. The method, boiled down: as §3
A short description of data set [14]: Selectivity index, ratio of IC50 for human HL-60 cells to IC50 for human HCT-116 cells by CellTiter Glo luminescent assay. The class given is functional.
The nature of data set [15]: Selectivity index, ratio of IC50 for human MRC5 cells to IC50 for human A549 cells by CellTiter Glo luminescent assay. The following applies: MRC5 cells versus A549 cells, read-out: Ratio IC50. The class given is toxicity. The gist of the method: as §3
The nature of data set [16]: Selectivity index, ratio of IC50 for human MRC5 cells to IC50 for human HCT-116 cells by CellTiter Glo luminescent assay. The class given is toxicity. The following applies: MRC5 cells versus HCT-116 cells, read-out: Ratio IC50. The method, boiled down:
as §3

Data set [17] deals with SK-OV-3. Briefly: Cytotoxicity against human SK-OV-3 cells assessed as reduction in cell viability by CellTiter Glo luminescent assay. The class given is functional, cell-based. The gist of the method: as §1
A short description of data set [18]: Selectivity index, ratio of IC50 for human MRC5 cells to IC50 for human PC-3 cells by CellTiter Glo luminescent assay. Format: toxicity. The following applies: MRC5 cells versus PC-3 cells, read-out: Ratio IC50. The gist of the method: as §3

SMILES strings stand for the structures.

Turning to `C=C(CC)C(=O)c1ccc(OCC(=O)NCCNS(=O)(=O)C2CCCCC2)c(Cl)c1Cl`, the half-inhibitory concentration (IC50) (in general, the midpoint of a concentration-inhibition curve) in data set [1] was 1340 nM. In addition, the figures for the viability at 10 µM in [2] and in data set [3] were 91% and 28%, respectively.
For `C=C(CC)C(=O)c1ccc(OCC(=O)NC2CCN(S(C)(=O)=O)CC2)c(Cl)c1Cl` the same measures were 3330 nM, 73% and 26%.
Take `C=C(CC)C(=O)c1ccc(OCC(=O)N2CCN(S(=O)(=O)c3ccc(OC)c(OC)c3)CC2)c(Cl)c1Cl`: the viability at 10 µM came to 89% in data set [2] and 100% in data set [3].
Regarding `C=C(CC)C(=O)c1ccc(OCC(=O)NCCNS(=O)(=O)c2ccc(OC)cc2)c(Cl)c1Cl`, the IC50 in data set [1] came out at 860 nM. Also, the viability at 10 µM in data set [2] worked out at 97%; in data set [3], 24%.
For `C=C(CC)C(=O)c1ccc(OCC(=O)N2CCN(S(=O)(=O)c3cc(Cl)ccc3OC)CC2)c(Cl)c1Cl` the same measures were 1410 nM, 75% and 24%.
The corresponding values for `C=C(CC)C(=O)c1ccc(OCC(=O)NCCNS(=O)(=O)c2ccc(OC)c(OC)c2)c(Cl)c1Cl` are 3360 nM, 97% and 19%.
For `C=C(CC)C(=O)c1ccc(OCC(=O)NC2CCN(S(=O)(=O)c3ccc(OC)c(OC)c3)CC2)c(Cl)c1Cl`, the IC50 in data set [1] was determined as 1310 nM. The viability at 10 µM was 99% in [2] and 25% in data set [3].
With `COc1cccc2c1C(=O)c1c(O)c3c(c(O)c1C2=O)C[C@@](O)(C(=O)CO)C[C@@H]3O[C@H]1C[C@H](N)[C@H](O)[C@H](C)O1` [DOXORUBICIN], the IC50 was 10 nM in data set [1]; 56 nM in data set [4]; 39 nM in data set [5]; 90 nM in [6]; 90 nM in data set [7]; 120 nM in [8]. In addition, the IC50 in data set [9] is 2 nM.
In the case of `C=C(CC)C(=O)c1ccc(OCC(=O)N2CCN(S(=O)(=O)c3ccc(OC)cc3OC)CC2)c(Cl)c1Cl`, the IC50 in data set [1] was 3190 nM. Further, the viability at 10 µM in data set [2] stood at 40%; in data set [3], 15%.
For `C=C(CC)C(=O)c1ccc(OCC(=O)N2CCN(S(=O)(=O)c3ccc(OC)cc3)CC2)c(Cl)c1Cl`, the IC50 was found to be 590 nM in data set [1]; 64 nM in data set [4]; 100 nM in [5]; 207 nM in [6]; 50 nM in [7]; 56 nM in data set [8]. Also, the IC50 in data set [17] is 219 nM; in [9], 24 nM. Besides, the selectivity ratio in [10] turned out to be 0.16; in data set [11] it was 1.78; in data set [12], 0.45; in data set [13], 0.48; in [15], 1.54; in data set [16] it was 2. In [18], the selectivity ratio was 4.03. Besides, the results for the viability at 10 µM in data set [2] and in [3] were 21% and 17%, respectively. Besides, the “Ratio IC50” value in data set [14] worked out at 12.
For `C=C(CC)C(=O)c1ccc(OCC(=O)NC2CCN(S(=O)(=O)c3cccc4cccnc34)CC2)c(Cl)c1Cl`, the IC50 in data set [1] turned out to be 970 nM. The viability at 10 µM in data set [2] is 84%; in data set [3] it was 34%.
As to `C=C(CC)C(=O)c1ccc(OCC(=O)NC2CCN(S(=O)(=O)c3cc(Cl)ccc3OC)CC2)c(Cl)c1Cl`, the IC50 in [1] came out at 700 nM; in data set [4], 55 nM; in data set [5], 900 nM; in data set [6] it was 307 nM; in data set [7], 790 nM; in [8] it was 97 nM. In addition, the IC50 in data set [17] worked out at 150 nM; in [9], 76 nM. The selectivity ratio in [10] was 1.28; in [11], 9.27; in [12], 6; in [13], 2.93; in data set [15] it was 16.3; in [16], 1.13. The selectivity ratio in data set [18] came to 11.8. Further, the viability at 10 µM in data set [3] was found to be 16%.
Take `C=C(CC)C(=O)c1ccc(OCC(=O)NC2CCN(S(=O)(=O)c3ccc([N+](=O)[O-])cc3)CC2)c(Cl)c1Cl`: in data set [1], the half-maximal inhibitory concentration (IC50) was 2470 nM. Further, the viability at 10 µM in data set [2] is 100%; in [3], 23%.
For `C=C(CC)C(=O)c1ccc(OCC(=O)N2CCN(S(=O)(=O)C3CCCCC3)CC2)c(Cl)c1Cl`, the IC50 in data set [1] stood at 2320 nM. In addition, the viability at 10 µM in data set [2] is 100%; in data set [3] it was 32%.
For `C=C(CC)C(=O)c1ccc(OCC(=O)NCCNS(=O)(=O)c2ccc(C)cc2)c(Cl)c1Cl`, the half-inhibitory concentration (IC50) in data set [1] amounted to 2370 nM. Further, the viability at 10 µM in data set [2] came to 100%; in [3], 17%.
The corresponding values for `C=C(CC)C(=O)c1ccc(OCC(=O)NCCNS(=O)(=O)c2cccc3cccnc23)c(Cl)c1Cl` are 1330 nM, 100% and 20%.
As for `C=C(CC)C(=O)c1ccc(OCC(=O)NC2CCN(S(=O)(=O)c3ccc(C)cc3)CC2)c(Cl)c1Cl`, the IC50 in data set [1] amounted to 980 nM. The viability at 10 µM in data set [2] is 100%; in data set [3], 25%.
Regarding `C=C(CC)C(=O)c1ccc(OCC(=O)NCCNS(C)(=O)=O)c(Cl)c1Cl`, the IC50 in [1] was found to be 940 nM. Moreover, the viability at 10 µM in [2] was 62%; in data set [3] it was 21%.
The corresponding values for `C=C(CC)C(=O)c1ccc(OCC(=O)N2CCN(S(=O)(=O)c3ccc([N+](=O)[O-])cc3)CC2)c(Cl)c1Cl` are 3260 nM, 100% and 24%.
For the molecule `C=C(CC)C(=O)c1ccc(OCC(=O)NC2CCN(S(=O)(=O)C3CCCCC3)CC2)c(Cl)c1Cl`, in [1], the 50% inhibitory concentration (IC50) came to 2940 nM. The viability at 10 µM came out at 61% in data set [2] and 41% in [3].
Turning to `C=C(CC)C(=O)c1ccc(OCC(=O)N2CCN(S(=O)(=O)c3ccc(C)cc3)CC2)c(Cl)c1Cl`, the viability at 10 µM in [2] is 100%; in data set [3] it was 64%.
Take `C=C(CC)C(=O)c1ccc(OCC(=O)NC2CCN(S(=O)(=O)c3ccc(OC)cc3)CC2)c(Cl)c1Cl`: the IC50 is 630 nM in [1]; 67 nM in data set [4]; 4320 nM in data set [5]; 238 nM in [6]; 1150 nM in [7]; 128 nM in [8]. For the same molecule, the IC50 came to 309 nM in [17] and 112 nM in [9]. Also, the selectivity ratio in data set [10] was found to be 6.85; in data set [11], 33.8; in [12], 14; in [13], 18.1; in [15], 63.8; in [16] it was 3.75. Also, the selectivity ratio in [18] was found to be 38.6. The viability at 10 µM amounted to 45% in data set [2] and 25% in data set [3].
As for `C=C(CC)C(=O)c1ccc(OCC(=O)NCCNS(=O)(=O)c2cc(Cl)ccc2OC)c(Cl)c1Cl`, the 50% inhibitory concentration (IC50) in [1] is 1600 nM. Besides, the viability at 10 µM turned out to be 78% in [2] and 18% in [3].
The corresponding values for `C=C(CC)C(=O)c1ccc(OCC(=O)NC2CCN(S(=O)(=O)c3ccc(OC)cc3OC)CC2)c(Cl)c1Cl` are 860 nM, 90% and 11%.
In the case of `C=C(CC)C(=O)c1ccc(OCC(=O)NCCNS(=O)(=O)c2ccc([N+](=O)[O-])cc2)c(Cl)c1Cl`, the IC50 in data set [1] turned out to be 580 nM. The values for the viability at 10 µM in [2] and in data set [3] were 59% and 27%, respectively.
The corresponding values for `C=C(CC)C(=O)c1ccc(OCC(=O)NCCNS(=O)(=O)c2ccc(OC)cc2OC)c(Cl)c1Cl` are 2790 nM, 77% and 35%.
The corresponding values for `C=C(CC)C(=O)c1ccc(OCC(=O)N2CCN(S(C)(=O)=O)CC2)c(Cl)c1Cl` are 3390 nM, 68% and 24%.
With `C=C(CC)C(=O)c1ccc(OCC(=O)N2CCN(S(=O)(=O)c3cccc4cccnc34)CC2)c(Cl)c1Cl`, in data set [1], the IC50 stood at 2980 nM. The viability at 10 µM stood at 100% in data set [2] and 28% in data set [3].
